The nature of series [1]: Time of maximum L-Dopa plasma concentration was measured in mouse ofter oral administration of the compound. The note with it: in vivo.
Series [2] in a line: Time of maximum L-Dopa plasma concentration was measured in monkey ofter oral administration of the compound. Format: ADME, organism-based. Particulars: simiiformes, in vivo. The essentials: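 A single male Cynomolgus monkey (2.7 kg) was fasted 12 h and given 0.5 mmol/kg orally. Blood was drawn from the femoral vein, and plasma L-Dopa and dopamine were assayed by HPLC with fluorometric detection. Cmax is the peak plasma concentration (nmol/mL); tmax is the time of that peak (min).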

Series [3] can be described thus: Peak plasma concentration expresses the ability of compound for the release of L-Dopa in the plasma of monkey after oral administration of 0.5 mmol/kg. Particulars: simiiformes, in vivo.
The subject of series [4] is Rattus norvegicus. Kind of series: Time of maximum dopamine plasma concentration was measured in rat ofter oral administration of the compound. It counts as ADME, organism-based. Particulars: in vivo. In outline: (§1)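 Overnight-fasted male Wistar rats (230–250 g), five per compound, received 0.5 mmol/kg orally. Tail-vessel blood was sampled at 10, 20 and 30 min and 1–6 h. Plasma was deproteinized with perchloric acid and centrifuged, then L-Dopa and dopamine were measured by reversed-phase HPLC with fluorometric detection, quantified by peak area. Cmax (nmol/mL) and tmax (min) were taken from the mean curves.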

Series [5] relates to Rattus norvegicus. Briefly: Time of maximum L-Dopa plasma concentration was measured in rat ofter oral administration of the compound. It counts as ADME, organism-based. Particulars: in vivo. In outline:
as §1

Series [6] deals with Rattus norvegicus. Briefly: Peak plasma concentration expresses the ability of compound for the release of L-Dopa in the plasma of rat after oral administration of 0.5 mmol/kg. Particulars: in vivo.
Series [7] relates to Rattus norvegicus. Kind of series: Peak plasma concentration expresses the ability of compound for the release of dopamine in the plasma of rat after oral administration of 0.5 mmol/kg. Particulars: in vivo.
A short description of series [8]: Peak plasma concentration expresses the ability of compound for the release of dopamine in the plasma of monkey after oral administration of 0.5 mmol/kg. The note with it: simiiformes, in vivo.
Series [9] has as its system Mus musculus. Briefly: Peak plasma concentration expresses the ability of compound for the release of dopamine in the plasma of mouse after oral administration of […]. Format: ADME, organism-based. Further details: route oral. The note with it: in vivo. The essentials:
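Male NMRI mice (20–25 g), five per time point and compound, received 0.5 mmol/kg orally. They were decapitated at 10, 20 and 30 min and 1–6 h. Blood was collected, deproteinized with perchloric acid and assayed for L-Dopa and dopamine by HPLC with fluorometric detection. Cmax is given in nmol/mL and tmax in min.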

For series [10], the system named is Mus musculus. Kind of series: Peak plasma concentration expresses the ability of compound for the release of L-Dopa in the plasma of mouse after oral administration of 0.5 mmol/kg. The note with it: in vivo.

Several values for one entry are separate records, joined by “and”; a condition that tells them apart may be missing. Equal entries are not always repeated.

As to `CCCCCCCCCCCCCCCC(=O)OCC(COC(=O)CCCCCCCCCCCCCCC)OC(=O)C(N)Cc1ccc(O)c(O)c1` (centres undefined), the T max in series [1] is 2 h; in series [2], 1.83 h; in the series with Rattus norvegicus [4], 4 h and 2.5 h; in the series on Rattus norvegicus [5], 3 h. Moreover, the Cmax in series [3] was 18.3 nM ml-1; with Rattus norvegicus [6], 24.6 nM ml-1; with Rattus norvegicus [7], 17.1 nM ml-1; in series [8] it was 6.1 nM ml-1; in the series with Mus musculus [9], 1.6 nM ml-1 and 3.54 nM ml-1.
Take `N[C@@H](Cc1ccc(O)c(O)c1)C(=O)O` [LEVODOPA]: the T max in [1] came out at 0.5 h. In addition, the Cmax in series [3] was determined as 9.5 nM ml-1; in the series on Rattus norvegicus [6], 16.2 nM ml-1; in series [8], 8.1 nM ml-1; in the series with Mus musculus [10], 1.12 nM ml-1.
